Experimental data: ChEMBL document CHEMBL4831540, “Discovery of Aficamten (CK-274), a Next-Generation Cardiac Myosin Inhibitor for the Treatment of Hypertrophic Cardiomyopathy” (J Med Chem, 2021)

Assays:
[1] = target: T1, Cytochrome P450 2B6 (Homo sapiens, UniProt P20813); assay: Induction of CYP2B6 in human hepatocytes assessed as mRNA expression incubated for 3 days by RT-RTPCR analysis; type: ADME, cell-based; conditions: hepatocyte
T1 sequence (P20813 whole entry): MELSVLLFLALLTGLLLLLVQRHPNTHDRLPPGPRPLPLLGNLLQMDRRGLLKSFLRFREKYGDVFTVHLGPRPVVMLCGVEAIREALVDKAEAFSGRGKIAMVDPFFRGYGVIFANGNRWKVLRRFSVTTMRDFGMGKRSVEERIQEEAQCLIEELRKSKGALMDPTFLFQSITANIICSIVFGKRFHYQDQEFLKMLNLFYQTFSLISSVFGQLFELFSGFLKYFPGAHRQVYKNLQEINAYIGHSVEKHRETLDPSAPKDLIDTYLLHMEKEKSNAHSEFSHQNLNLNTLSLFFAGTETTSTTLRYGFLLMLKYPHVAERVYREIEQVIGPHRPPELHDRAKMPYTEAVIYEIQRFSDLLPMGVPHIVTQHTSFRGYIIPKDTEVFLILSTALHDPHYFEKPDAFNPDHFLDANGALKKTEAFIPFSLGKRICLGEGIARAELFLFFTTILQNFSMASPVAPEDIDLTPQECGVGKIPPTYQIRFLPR
Method in brief: (§1)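 Cryopreserved plateable human primary hepatocytes from three separate donors were tested at concentrations up to 50 μM. The end point was CYP mRNA level, with induction judged against predetermined cutoff values (2-fold).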

[2] = tested on: Rattus norvegicus; assay: Anti-hypertrophic cardiomyopathy in po dosed Sprague-Dawley rat assessed as reduction in fractional shortening measured upto 24 hrs by echocardiography; type: functional, organism-based
Method in brief: (§2)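 Normal Sprague–Dawley rats were given single oral doses of 0.5–4 mg/kg. Left ventricular dimensions and fractional shortening were measured by echocardiography at selected time points over 24 h, relative to vehicle treatment.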

[3] = Half life in human; type: ADME
[4] = Ratio of IC50 to IC10 for anti-hypertrophic cardiomyopathy in po dosed Sprague-Dawley rat assessed as reduction in fractional shortening measured upto 24 hrs by echocardiography; type: functional; conditions: time hrs <=24
Method in brief: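 Sprague–Dawley rats received single oral doses from 0.5 to 4 mg/kg. LV dimensions and fractional shortening were read by echocardiography at set times over 24 h, with blood drawn at each reading for compound level. Concentrations giving 50% and 10% FS reduction were derived, and their IC50/IC10 ratio was calculated.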

[5] = tested on: Rattus norvegicus; assay: Anti-hypertrophic cardiomyopathy in Sprague-Dawley rat assessed as reduction in fractional shortening at 4 mg/kg, po measured upto 24 hrs by echocardiography relative to control; type: functional; parameters: scale not given: the % may be the effect or the level left; conditions: time hrs <=24; method in brief: as §2
[6] = target: CYP3A4 (Homo sapiens, UniProt P08684); assay: Induction of CYP3A4 in human hepatocytes assessed as mRNA expression incubated for 3 days by RT-RTPCR analysis; type: ADME, cell-based, Hepatocyte; method in brief: as §1
CYP3A4, sequence (P08684 whole entry): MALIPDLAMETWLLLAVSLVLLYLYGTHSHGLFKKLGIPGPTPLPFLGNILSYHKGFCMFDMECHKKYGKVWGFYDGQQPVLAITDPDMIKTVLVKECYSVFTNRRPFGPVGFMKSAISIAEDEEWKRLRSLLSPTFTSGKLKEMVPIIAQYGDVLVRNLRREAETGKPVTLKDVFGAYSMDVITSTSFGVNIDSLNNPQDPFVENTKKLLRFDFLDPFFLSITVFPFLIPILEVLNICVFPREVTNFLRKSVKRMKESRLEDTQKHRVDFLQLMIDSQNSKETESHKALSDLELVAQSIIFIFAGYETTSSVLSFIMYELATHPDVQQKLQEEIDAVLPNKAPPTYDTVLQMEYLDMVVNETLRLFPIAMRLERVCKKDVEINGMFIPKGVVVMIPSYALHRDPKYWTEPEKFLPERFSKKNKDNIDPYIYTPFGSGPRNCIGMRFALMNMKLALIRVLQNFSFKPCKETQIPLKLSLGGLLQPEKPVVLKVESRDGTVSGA

## CC(C)n1c(=O)cc(N[C@@H](C)c2ccccc2)[nH]c1=O [MAVACAMTEN]
[1]
  EC50: 5.1 µM
[2]; Rattus norvegicus, Sprague-Dawley, 24 h
  IC10: 600 nM
[2]; time hrs <=24
  IC50: 1.7 µM
[3]
  half-life: 9 days
[4]
  Ratio: 2.8
[5]
  Activity: 80%
[6]
  EC50 at 3 days: 2200 nM
